efflux, lower = inhibition data for two compounds are collected here from PubChem BioAssay AID602138 (Broad Institute, 2011).

The source made the active and inactive calls. No rule for the calls is given here.

This assay can be described thus: HDL-directed efflux in C384S receptor cells – cell-based, ldlA CHO, [3H]cholesterol, dry powder, mechanism study for SR-BI HDL uptake inhibitor project, dose response (AID 602138). To be noted: ldlA CHO cells mSR-BI C384S, [3H]cholesterol efflux to HDL; at 25 µM (top of the series). The gist of the method: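 Dosing: compound in assay medium with 0.5% DMSO / System: Cys384S SR-BI mutant ldlA CHO cells / Measured by: scintillation counting, medium and lysate / Times: 1 h compound pre-exposure at 37 °C, 2 h efflux / Probe or stimulus: HDL, 100 µg/mL final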

As to `COCC(=O)N1CCc2cc(-c3csc(NC(=O)c4cc(OC)cc(OC)c4)n3)ccc21`, the efflux, lower = inhibition is 6.26% (active).

Consider `C[C@H](C(=O)NC1CCCC1)N(C(=O)Cn1nnc(-c2ccc3c(c2)OCO3)n1)C1CCCCC1`, for which the efflux, lower = inhibition was 5.73% (active).
